Laboratory results: ChEMBL document CHEMBL1139364, “Codrugs linking L-dopa and sulfur-containing antioxidants: new pharmacological tools against Parkinson's disease” (J Med Chem, 2009)
≈ marks a conversion by molar mass, not a printed value. Calls of active or inactive are those of the source. No cut-off for these calls is given here. Where a SMILES comes first, the peptide text is derived from it. [ ]: non-standard residue; d: D form. Dopa = N[C@@H](Cc1ccc(O)c(O)c1)C(=O)O

Columns and labels:
[1] = Solubility at 50 mg in phosphate buffer at pH 7.4; format: physicochemical
Method in brief: (§1)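 Solubility in water and in buffers at pH 1.3, 5.0 and 7.4 via shake-flask approach; concentration determined by HPLC with UV diode-array detection.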

Rattus norvegicus [2] = assay: Cmax in Sprague-Dawley rat assessed as L-dopa level at 0.332 mmol/kg, po; format: ADME, organism-based; set-up: dose 0.332 mmol/kg, route oral; conditions: in vivo
Method in brief: (§2)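 Male Sprague–Dawley rats dosed orally at 0.332 mmol/kg; plasma L-dopa followed over time; noncompartmental parameters (Cmax, Tmax, AUC, AUMC, MRT) derived from plasma concentration profiles; data mean ± SE.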

[3] = Stability assessed as half life in hydrochloric acid buffer at pH 1.3; format: physicochemical
Method in brief: (§3)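 Incubation at 37 °C in simulated gastric fluid (pH 1.3) or isotonic sodium phosphate buffer (pH 7.4); loss of parent monitored by HPLC UV-DAD; pseudo-first-order rate constants from slope of log residual compound vs time, giving half-life.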

Rattus norvegicus [4] = assay: Effect on behavioral changes in icv dosed Wistar rat assessed as decrease in rearing episodes after 1.5 hrs by open-field studies compared to L-dopa; format: functional, organism-based
Rattus norvegicus [5] = assay: Tmax in Sprague-Dawley rat assessed as L-dopa level at 0.332 mmol/kg, po; format: ADME, organism-based; conditions: in vivo; method in brief: as §2
Rattus norvegicus [6] = assay: AUC in Sprague-Dawley rat assessed as L-dopa level at 0.332 mmol/kg, po; format: ADME, organism-based, Plasma; conditions: in vivo; method in brief: as §2
[7] = Solubility at 50 mg in phosphate buffer at pH 5.0; format: physicochemical; method in brief: as §1
[8] = Solubility at 50 mg in phosphate buffer at pH 1.3; format: physicochemical; method in brief: as §1
Rattus norvegicus [9] = assay: Effect on behavioral changes in po dosed Wistar rat assessed as decrease in spontaneous locomotory activity after 1.5 hrs by open-field studies compared to L-dopa
Rattus norvegicus [10] = assay: Mean residence time in Sprague-Dawley rat assessed as L-dopa level at 0.332 mmol/kg, po; format: ADME, organism-based; conditions: in vivo; method in brief: as §2
[11] = Stability in rat plasma assessed as half life; format: ADME, cell-free
Method in brief: (§4)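 Conversion to L-dopa at 37 °C in rat or human plasma diluted to 80% with isotonic sodium phosphate buffer pH 7.4; residual compound followed over time; pseudo-first-order constants from log residual vs time slope, giving half-life.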

[12] = Partition coefficient, log K pf the compound; format: physicochemical; conditions: octanol/water
Method in brief: (§5)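 Partition between n-octanol and phosphate buffer pH 7.4 by saturated shake-flask method; compound concentration in phases measured by HPLC with UV diode-array detection.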

[13] = Stability in human plasma assessed as half life; format: ADME, cell-free; method in brief: as §4
[14] = Antioxidant activity against luminol-induced peroxide radicals by chemiluminescence assay; format: functional
Method in brief: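 Chemiluminescence assay with luminol used to measure hydrogen peroxide level.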

[15] = Lipophilicity, log P pf the compound at pH 7.4 by saturated shake-flask method; format: physicochemical; conditions: buffer; method in brief: as §5
Rattus norvegicus [16] = assay: Effect on behavioral changes in po dosed Wistar rat assessed as decrease in grooming activity after 1.5 hrs by open-field studies compared to L-dopa
[17] = Solubility in water; format: physicochemical; method in brief: as §1
Rattus norvegicus [18] = assay: Effect on behavioral changes in icv dosed Wistar rat assessed as anxiety-like behavior by open-field studies; format: functional, organism-based
[19] = Stability assessed as half life in isotonic sodium phosphate buffer at pH 7.4; format: physicochemical; method in brief: as §3
[20] = Antioxidant activity against lucigenin-induced super oxide radicals by chemiluminescence assay; format: functional
Method in brief: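 Chemiluminescence assay; superoxide anions generated by xanthine/xanthine oxidase system, signal amplified with lucigenin.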

Rattus norvegicus [21] = assay: AUMC in Sprague-Dawley rat assessed as L-dopa level at 0.332 mmol/kg, po; format: ADME, organism-based; conditions: in vivo; method in brief: as §2
Rattus norvegicus [22] = assay: Antiparkinson activity in Wistar rat striatum assessed as L-dopa levels per mg of tissue at 1 umol/kg, icv after 1 week; format: functional
Method in brief: (§6)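 Rats dosed icv for 1 week at 1 µmol/kg; striatal L-dopa and dopamine quantified by HPLC with electrochemical detection; three experiments, mean with standard error.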

[23] = Plasma concentration in Sprague-Dawley rat after 8 hrs; format: ADME, organism-based
Method in brief: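 Male Sprague–Dawley rats given 0.332 mmol/kg orally; plasma L-dopa measured over time, including at 8 h; mean ± SE.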

Rattus norvegicus [24] = assay: Antiparkinson activity in Wistar rat striatum assessed as dopamine levels per mg of tissue at 1 umol/kg, icv after 1 week; format: functional; method in brief: as §6
Rattus norvegicus [25] = assay: Effect on behavioral changes in icv dosed Wistar rat assessed as increase in grooming activity after 3 days by open-field studies; format: functional, organism-based
Rattus norvegicus [26] = assay: Antiparkinson activity in po dosed rat striatum assessed as L-dopa levels per mg of tissue after 6 hrs
Rattus norvegicus [27] = assay: Sedative activity in icv dosed Wistar rat assessed as reduction of explorative activity; format: functional, organism-based
Rattus norvegicus [28] = assay: Effect on behavioral changes in icv dosed Wistar rat assessed as increase in rearing episodes after 3 days by open-field studies; format: functional, organism-based
Rattus norvegicus [29] = assay: Effect on behavioral changes in icv dosed Wistar rat assessed as increase in spontaneous locomotory activity after 3 days by open-field studies; format: functional, organism-based

solubility [1] [µg/mL]	Cmax (Rattus norvegicus [2]) [ng/mL]	half-life [3] [h]	Tmax (Rattus norvegicus [5]) [h]	AUC (Rattus norvegicus [6]) [ug/hr.ml]	solubility [7] [µg/mL]	solubility [8] [µg/mL]	MRT (Rattus norvegicus [10]) [h]	half-life [11] [h]	log K [12]	half-life [13] [h]	solubility [17] [µg/mL]	half-life [19] [h]	AUMC (Rattus norvegicus [21]) [ug/ml.hr'2]	Structure (SMILES)	Activity (Rattus norvegicus [4])	Activity (Rattus norvegicus [9])	Activity [14]	Activity (Rattus norvegicus [16])	Activity (Rattus norvegicus [18])	Activity [20]	other results
9.08 (≈ 19.8 µM)	16310	293	1.55	432.2	15.1 (≈ 32.7 µM)	20 (≈ 43.5 µM)	8.35	0.93	-0.11	3.39	15 (≈ 32.6 µM)	48.5	3608.38	COC(=O)[C@H](Cc1ccc(O)c(O)c1)NC(=O)[C@H](CS)NC(=O)[C@@H](CS)NC(C)=O	Active	Active	Active	Active	Active	Active	logD [15]: -0.14
13.5 (≈ 32.3 µM)	17410	292	6.04	493.29	3.82 (≈ 9.17 µM)	7.07 (≈ 17 µM)	8.22	1.16	0.2	1.5	14.3 (≈ 34.4 µM)	21.3	4056.32	COC(=O)[C@H](Cc1ccc(O)c(O)c1)NC(=O)[C@H](CS)NC(=O)C(C)(C)S	Active	Active	Active	Active	Active	Active	logD [15]: 0.92
174 (≈ 453 µM)	62870	296	4.22	1624.91	237 (≈ 618 µM)	154 (≈ 401 µM)	7.58	1.92	-0.22	5.25	101 (≈ 262 µM)	30.2	12319.3	COC(=O)[C@H](Cc1ccc(O)c(O)c1)NC(=O)[C@H](CCSC)NC(C)=O (Ac-Met-[Dopa]-OMe)	Active	Active	Active	Active	Active	Active	Activity (Rattus norvegicus [22]): 4.03 pmol/mg; concentration at 8 h [23]: 53000 ng/mL; Activity (Rattus norvegicus [24]): 0.09 pmol/mg; Activity (Rattus norvegicus [25]): Active; Activity (Rattus norvegicus [26]): 18 pmol/mg; Activity (Rattus norvegicus [27]): Active; Activity (Rattus norvegicus [28]): Active; Activity (Rattus norvegicus [29]): Active; logD [15]: 0.38
101 (≈ 262 µM)	51070	292	2.25	984.01	247 (≈ 642 µM)	256 (≈ 665 µM)	6.96	1.55	-0.25	4.39	103 (≈ 268 µM)	26.9	6844.84	COC(=O)[C@H](CCSC)NC(=O)[C@H](Cc1ccc(O)c(O)c1)NC(C)=O (Ac-[Dopa]-Met-OMe)	Active	Active	Active	Active	Active	Active	Activity (Rattus norvegicus [22]): 2.13 pmol/mg; Activity (Rattus norvegicus [24]): 0.22 pmol/mg; Activity (Rattus norvegicus [25]): Active; Activity (Rattus norvegicus [26]): 8 pmol/mg; Activity (Rattus norvegicus [27]): Active; Activity (Rattus norvegicus [28]): Active; Activity (Rattus norvegicus [29]): Active; logD [15]: -0.19

Second part, the compound before the results:

Structure (SMILES)	solubility [1] [µg/mL]	Cmax (Rattus norvegicus [2]) [ng/mL]	half-life [3] [h]	Tmax (Rattus norvegicus [5]) [h]	AUC (Rattus norvegicus [6]) [ug/hr.ml]	solubility [7] [µg/mL]	solubility [8] [µg/mL]	MRT (Rattus norvegicus [10]) [h]	half-life [11] [h]	log K [12]	half-life [13] [h]	solubility [17] [µg/mL]	half-life [19] [h]	AUMC (Rattus norvegicus [21]) [ug/ml.hr'2]	Activity (Rattus norvegicus [4])	Activity (Rattus norvegicus [9])	Activity [14]	Activity (Rattus norvegicus [16])	Activity (Rattus norvegicus [18])	Activity [20]	other results
COC(=O)[C@H](Cc1ccc(O)c(O)c1)NC(=O)[C@H](CS)NC(C)=O (Ac-Cys-[Dopa]-OMe)	201 (≈ 563 µM)	6910	301	4.05	179.06	228 (≈ 639 µM)	208 (≈ 584 µM)	9.34	0.78	-0.3	1.16	210 (≈ 590 µM)	46.2	1673.2	Active	Active	Active	Active	–	Active	–
COC(=O)[C@H](CS)NC(=O)[C@H](Cc1ccc(O)c(O)c1)NC(C)=O (Ac-[Dopa]-Cys-OMe)	159 (≈ 447 µM)	6190	291	4.11	110.62	152 (≈ 426 µM)	147 (≈ 414 µM)	9.52	0.61	-0.26	1.09	154 (≈ 431 µM)	48	1053.36	Active	Active	Active	Active	Active	Active	–
N[C@@H](Cc1ccc(O)c(O)c1)C(=O)O [LEVODOPA]	–	5630	–	1.03	117.73	–	–	8.95	–	–	–	–	–	1053.92	–	–	–	–	–	–	Activity (Rattus norvegicus [22]): 3.36 pmol/mg; Activity (Rattus norvegicus [24]): 0.07 pmol/mg
